Assay [1] has as its system ASPC1. Description: Antiproliferative activity against human ASPC1 cells assessed as reduction in cell viability incubated for 72 hrs by CCK8 assay. It counts as functional, cell-based. As to conditions: ASPC1, 72 h. An outline of the steps:
(§1)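 Cells kept as monolayers at 37 °C, 5% CO2, seeded 3000-4000/well for 12 h, then exposed to compounds for 72 h. CCK-8 added for 1-2 h at 37 °C, absorbance read at 450 nm. Each dose run in triplicate, experiment repeated at least three times. IC50 taken from dose-response curves.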
A general note: Tetrazolium dyes change colour on reduction, which living cells bring about.

Assay [2] has as its system NCI-H1975. In words: Antiproliferative activity against human NCI-H1975 cells harboring EGFR L858R/T790M mutant assessed as reduction in cell viability incubated for 72 hrs by CCK8 assay. It counts as functional, cell-based. The note with it: NCI-H1975, 72 h. An outline of the steps: as §1
The target of assay [3] is Epidermal growth factor receptor (Homo sapiens, UniProt P00533). In words: Inhibition of wild type EGFR (unknown origin) measured after 60 mins by ADP-Glo kinase based luminescence assay. On the technique in general: In ADP-Glo the light output rises with the ADP produced.
Chain of Epidermal growth factor receptor (Homo sapiens, UniProt P00533) (P00533 whole entry): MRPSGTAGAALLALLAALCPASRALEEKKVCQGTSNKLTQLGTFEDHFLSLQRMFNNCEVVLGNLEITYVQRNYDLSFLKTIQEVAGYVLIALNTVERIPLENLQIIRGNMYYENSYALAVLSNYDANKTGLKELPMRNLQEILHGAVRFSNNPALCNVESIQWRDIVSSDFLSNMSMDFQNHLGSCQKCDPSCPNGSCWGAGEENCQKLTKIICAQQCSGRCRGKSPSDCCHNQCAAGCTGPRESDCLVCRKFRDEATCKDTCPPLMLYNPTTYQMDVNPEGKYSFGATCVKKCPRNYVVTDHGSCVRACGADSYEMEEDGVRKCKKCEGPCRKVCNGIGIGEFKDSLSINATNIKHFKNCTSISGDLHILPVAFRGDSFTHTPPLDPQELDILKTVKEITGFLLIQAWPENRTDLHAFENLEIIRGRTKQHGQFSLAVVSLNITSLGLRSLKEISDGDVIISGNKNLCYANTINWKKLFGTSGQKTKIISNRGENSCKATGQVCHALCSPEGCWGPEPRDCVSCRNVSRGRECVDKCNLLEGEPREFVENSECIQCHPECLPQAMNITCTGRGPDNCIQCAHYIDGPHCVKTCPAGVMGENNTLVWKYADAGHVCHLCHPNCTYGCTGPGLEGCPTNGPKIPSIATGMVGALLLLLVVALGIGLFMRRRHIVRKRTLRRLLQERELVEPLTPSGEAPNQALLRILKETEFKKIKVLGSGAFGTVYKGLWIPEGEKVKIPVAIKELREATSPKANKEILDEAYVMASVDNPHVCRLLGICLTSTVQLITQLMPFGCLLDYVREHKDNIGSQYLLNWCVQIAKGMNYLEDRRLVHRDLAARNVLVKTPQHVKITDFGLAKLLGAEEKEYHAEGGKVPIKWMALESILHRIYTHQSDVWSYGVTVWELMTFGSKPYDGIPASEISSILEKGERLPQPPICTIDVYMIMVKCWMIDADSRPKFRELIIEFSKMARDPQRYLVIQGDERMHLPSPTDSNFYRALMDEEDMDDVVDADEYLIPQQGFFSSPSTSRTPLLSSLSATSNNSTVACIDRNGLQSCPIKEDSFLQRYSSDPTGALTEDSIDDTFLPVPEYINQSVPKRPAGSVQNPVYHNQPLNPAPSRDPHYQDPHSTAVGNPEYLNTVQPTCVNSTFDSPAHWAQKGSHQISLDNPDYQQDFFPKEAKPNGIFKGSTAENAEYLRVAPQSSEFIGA
Assay [4] deals with NCI-H23. Description: Antiproliferative activity against human NCI-H23 cells harboring KRAS mutant assessed as reduction in cell viability incubated for 72 hrs by CCK8 assay. Format: functional, cell-based. As to conditions: NCI-H23, 72 h. An outline of the steps:
as §1

The subject of assay [5] is L02. In words: Antiproliferative activity against human L02 cells assessed as reduction in cell viability incubated for 72 hrs by CCK8 assay. Format: cell-based. The note with it: L02, 72 h.
Assay [6] can be described thus: Cytotoxicity against human HBE cells assessed as reduction in cell viability incubated for 72 hrs by CCK8 assay. Format: cell-based. An outline of the steps: as §1
The subject of assay [7] is A-431. In words: Cytotoxicity against human A-431 cells harboring wild type EGFR assessed as reduction in cell viability incubated for 72 hrs by CCK8 assay. It counts as cell-based. As to conditions: A-431, 72 h. Put shortly: as §1
Assay [8] addresses Epidermal growth factor receptor (Homo sapiens, UniProt P00533, L858R/T790M). Description: Inhibition of EGFR L858R/T790M double mutant (unknown origin) measured after 60 mins by ADP-Glo kinase based luminescence assay.
Assay [9] in a line: Selectivity index, ratio of IC50 for human A-431 cells harboring wild type EGFR (unknown origin) to IC50 for human NCI-H1975 cells harboring EGFR L858R/T790M mutant.
The test system of assay [10] is A549. Description: Antiproliferative activity against human A549 cells harboring KRAS G12S mutant assessed as reduction in cell viability incubated for 72 hrs by CCK8 assay. Format: functional, cell-based. As to conditions: A549, 72 h. An outline of the steps:
as §1

A value given as a limit tells only on which side of the number the result lay.

By IC50 is commonly meant the concentration needed to halve the response being measured.

Chain of Epidermal growth factor receptor (Homo sapiens, UniProt P00533, L858R/T790M) (P00533 25-1210 T790M/L858R limits assumed): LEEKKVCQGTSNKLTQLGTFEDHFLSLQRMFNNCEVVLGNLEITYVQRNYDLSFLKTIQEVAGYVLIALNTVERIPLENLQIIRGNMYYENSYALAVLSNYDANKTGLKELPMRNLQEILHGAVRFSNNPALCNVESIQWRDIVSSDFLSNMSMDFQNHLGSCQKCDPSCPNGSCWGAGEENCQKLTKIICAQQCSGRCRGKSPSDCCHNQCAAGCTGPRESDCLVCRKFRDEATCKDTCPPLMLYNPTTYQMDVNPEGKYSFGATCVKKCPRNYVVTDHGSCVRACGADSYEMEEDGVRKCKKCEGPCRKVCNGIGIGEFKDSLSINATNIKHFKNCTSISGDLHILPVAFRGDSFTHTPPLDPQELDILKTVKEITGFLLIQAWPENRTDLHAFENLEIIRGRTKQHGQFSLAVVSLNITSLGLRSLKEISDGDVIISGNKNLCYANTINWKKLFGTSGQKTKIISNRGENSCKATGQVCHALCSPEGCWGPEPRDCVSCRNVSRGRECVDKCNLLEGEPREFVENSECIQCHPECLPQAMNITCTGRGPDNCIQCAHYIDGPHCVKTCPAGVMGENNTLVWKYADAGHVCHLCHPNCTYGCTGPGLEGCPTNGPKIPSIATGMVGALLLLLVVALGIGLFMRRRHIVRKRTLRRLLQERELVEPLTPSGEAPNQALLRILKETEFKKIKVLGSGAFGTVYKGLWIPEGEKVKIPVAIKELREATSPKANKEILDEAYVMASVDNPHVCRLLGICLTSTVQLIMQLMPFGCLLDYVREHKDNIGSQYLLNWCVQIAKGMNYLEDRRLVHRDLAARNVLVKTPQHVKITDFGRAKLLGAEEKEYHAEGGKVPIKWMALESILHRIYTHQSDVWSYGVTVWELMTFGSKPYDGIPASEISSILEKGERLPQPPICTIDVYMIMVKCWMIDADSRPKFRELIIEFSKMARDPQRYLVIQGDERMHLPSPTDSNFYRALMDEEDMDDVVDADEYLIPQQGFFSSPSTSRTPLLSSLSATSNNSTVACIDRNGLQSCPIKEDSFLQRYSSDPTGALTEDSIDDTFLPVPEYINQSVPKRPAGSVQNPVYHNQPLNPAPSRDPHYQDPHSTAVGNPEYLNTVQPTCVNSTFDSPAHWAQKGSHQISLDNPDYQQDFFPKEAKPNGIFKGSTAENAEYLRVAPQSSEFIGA

Regarding `CNC(=O)c1ccccc1Nc1nc(Nc2ccc(CN3CCC(C(=O)NO)CC3)cc2)ncc1Cl`, the IC50 turned out to be 374 nM in [1]; 245 nM in assay [2]; 1.09 nM in [3]; 8420 nM in assay [4]; 1280 nM in [5]; 15900 nM in assay [6]. For the same compound, the IC50 came to 1160 nM in assay [7], 117 nM in assay [8] and 245 nM in assay [10]. The “Ratio IC50” value in assay [9] worked out at 4.72.
On to `CN1CCN(c2ccc(Nc3ncc(Cl)c(Nc4ccccc4C(=O)NO)n3)cc2)CC1`, for which the IC50 is below 156 nM in assay [1]; below 78.1 nM in assay [2]; 6.56 nM in assay [3]; 217 nM in assay [4]; below 1250 nM in assay [5]; 22600 nM in assay [6]. Besides, the IC50 in assay [7] is 253 nM; in assay [8] it was 68.8 nM; in assay [10], below 78 nM. For the same compound, the “Ratio IC50” value in assay [9] is above 3.24.
Consider `CNC(=O)c1ccccc1Nc1nc(Nc2ccc(NC(=O)CN3CCOCC3)c(C)c2)ncc1Cl`, for which the IC50 in assay [2] amounted to 333 nM; in assay [8], 3.89 nM.
For the compound `O=C(COc1ccc(Nc2ncc(Cl)c(Nc3ccccc3C(=O)NO)n2)cc1)NO`, the IC50 is 1580 nM in [1]; 1110 nM in assay [2]; 50.2 nM in assay [3]; 6400 nM in assay [4]; 7870 nM in assay [5]; above 40000 nM in assay [6]. Further, the IC50 in assay [7] stood at 2060 nM; in assay [8], 65.4 nM; in assay [10] it was 1110 nM. Further, the “Ratio IC50” value in assay [9] came out at 1.86.
Take `O=C(O)c1ccccc1Nc1nc(Nc2ccc(OCC(=O)N3CCOCC3)cc2)ncc1Cl`: the IC50 is above 10000 nM in [2], 81.4 nM in assay [3], 15500 nM in assay [5] and 199 nM in [8].
For `CCOC(=O)c1ccccc1Nc1nc(Nc2ccc(OCC(=O)N3CCOCC3)cc2)ncc1Cl` the same measures were 2900 nM, 32 nM, 30200 nM and 0.245 nM.
On to `O=C(CN1CCOCC1)Nc1ccc(Nc2ncc(Cl)c(Nc3ccccc3C(=O)NO)n2)cc1`, for which the IC50 is 750 nM in [1]; 385 nM in assay [2]; 126 nM in [3]; 1740 nM in assay [4]; 2110 nM in assay [5]; above 40000 nM in [6]. In addition, the values for the IC50 in assay [7], in assay [8] and in [10] were 1530 nM, 113 nM and 385 nM, respectively. Besides, the “Ratio IC50” value in [9] was determined as 3.98.
Turning to `O=C(NO)c1ccccc1Nc1nc(Nc2ccc(CN3CCOCC3)cc2)ncc1Cl`, the IC50 in [1] is below 156 nM; in assay [2], below 78.1 nM; in assay [3], 4.5 nM; in assay [4], 554 nM; in assay [5], below 1250 nM; in assay [6], 29100 nM. Further, the IC50 in [7] is 2430 nM; in assay [8], 98.8 nM; in assay [10] it was below 78 nM. In assay [9], the “Ratio IC50” value is reported as above 31.08.
As to `O=C(NO)c1ccccc1Nc1nc(Nc2ccc(N3CCOCC3)cc2)ncc1Cl`, the IC50 in [1] was 1410 nM; in assay [2], 109 nM; in assay [3] it was 169 nM; in assay [4], 801 nM; in assay [5], 2190 nM; in assay [6] it was above 40000 nM. Moreover, the IC50 was found to be 1580 nM in assay [7], 116 nM in [8] and 109 nM in assay [10]. Besides, the “Ratio IC50” value in [9] was determined as 14.46.
Turning to `CNC(=O)c1ccccc1Nc1nc(Nc2ccc(N3CCC(C(=O)NO)CC3)cc2)ncc1Cl`, the IC50 in assay [1] worked out at 499 nM; in [2], 329 nM; in [3], 119 nM; in [4], 1540 nM; in assay [5], 1730 nM; in [6], 12600 nM. The results for the IC50 in [7], in assay [8] and in [10] were 127 nM, 49.9 nM and 329 nM, respectively. Also, the “Ratio IC50” value in assay [9] was found to be 0.39.
As to `C=CC(=O)Nc1cc(Nc2nccc(-c3cn(C)c4ccccc34)n2)c(OC)cc1N(C)CCN(C)C` [OSIMERTINIB], in assay [2], the IC50 was […].
With `CNC(=O)c1ccccc1Nc1nc(Nc2ccc(OCCCN3CCC(C(=O)NO)CC3)cc2)ncc1Cl`, the IC50 in assay [1] was below 156 nM; in assay [2], 156 nM; in assay [3], 46.7 nM; in assay [4] it was 2110 nM; in assay [5], below 1250 nM; in assay [6], 8570 nM. Further, the IC50 stood at 448 nM in assay [7], 45 nM in assay [8] and 156 nM in [10]. In addition, in assay [9], the “Ratio IC50” value is listed as 2.88.
For `O=C(NO)c1ccccc1Nc1nc(Nc2ccc(OCCCN3CCOCC3)cc2)ncc1Cl`, the IC50 came out at 1230 nM in [1]; 321 nM in assay [2]; 1.25 nM in assay [3]; 665 nM in [4]; 1730 nM in assay [5]; 26500 nM in assay [6]. The IC50 in [7] turned out to be 1400 nM; in assay [8] it was 64.8 nM; in assay [10], 321 nM. Further, in [9], the “Ratio IC50” value amounted to 4.38.
Regarding `O=C(NO)c1ccccc1Nc1nc(Nc2ccc(OCC(=O)N3CCOCC3)cc2)ncc1Cl`, the IC50 is 530 nM in assay [1]; 129 nM in assay [2]; 57.3 nM in assay [3]; 820 nM in assay [4]; 4810 nM in assay [5]; 20200 nM in assay [6]. Further, the IC50 came out at 670 nM in [7], 16 nM in assay [8] and 129 nM in assay [10]. Further, in [9], the “Ratio IC50” value is on record as 5.19.
For `CN1CCN(CCOc2ccc(Nc3ncc(Cl)c(Nc4ccccc4C(=O)NO)n3)cc2)CC1`, the IC50 in assay [1] was determined as 244 nM; in assay [2], 822 nM; in assay [3] it was 0.763 nM; in assay [4], 642 nM; in assay [5], 1950 nM; in assay [6], 29800 nM. Further, the IC50 in [7] came out at 692 nM; in [8] it was 6.82 nM; in [10], 203 nM. For the same compound, the “Ratio IC50” value in assay [9] turned out to be 0.84.

The values above are taken from ChEMBL document CHEMBL4831496, “Noncovalent EGFR T790M/L858R inhibitors based on diphenylpyrimidine scaffold: Design, synthesis, and bioactivity evaluation for the treatment of NSCLC” (Eur J Med Chem, 2021).
